The species entered for experiment [1] is Rattus norvegicus. Kind of experiment: Tested for the hypolipidemic activity, expressed as percent decrease in Triglyceride in rat, at dosage of 102 mg for 7 days by Ryan and Rasho method. The class given is functional. Summed up: (§1)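 Male Sprague-Dawley rats, 4 weeks old, kept on CE-2 chow for at least 1 week, then grouped (generally five per group). Compound was mixed into CE-2 powder and fed ad libitum for the stated period; controls received plain CE-2 powder. Diet level is given as mg/100 g (mg%), about equal to mg/kg/day. Total serum triglyceride was measured by the Ryan and Rasho method and reported as percent depression versus control group mean. Significance was p < 0.05.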

The species named for experiment [2] is Rattus norvegicus. Kind of experiment: Tested for the hypolipidemic activity, expressed as percent decrease in serum cholesterol in rat, at dosage of 102 mg for 7 days by Zak et al method. The class given is functional. Summed up:
(§2)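 Male Sprague-Dawley rats, 4 weeks old, kept on CE-2 chow for at least 1 week, then grouped (generally five per group). Compound was mixed into CE-2 powder and fed ad libitum for the stated period; controls received plain CE-2 powder. Diet level is given as mg/100 g (mg%), about equal to mg/kg/day. Total serum cholesterol was measured by the Zak et al. method and reported as percent depression versus control group mean. Significance was p < 0.05.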

The species named for experiment [3] is Rattus norvegicus. Kind of experiment: Tested for the hypolipidemic activity, expressed as percent decrease in Triglyceride in rat, at dosage of mg for 7 days by Ryan and Rasho method. The class given is functional. Summed up:
as §1

Experiment [4] is filed under the species Rattus norvegicus. Kind of experiment: Tested for the hypolipidemic activity, expressed as percent decrease in serum cholesterol in rat, at dosage of 50 mg for 7 days. The experiment is classed as functional. A digest of the protocol: as §2
The subject of experiment [5] is Rattus norvegicus. Kind of experiment: In vivo hypolipidemic activity, expressed as percent decrease in Triglyceride in rat, at dosage of 100 mg for 7 days. The experiment is classed as functional. Summed up:
as §1

Experiment [6] is filed under the species Rattus norvegicus. In words: Hypolipidemic activity expressed as percentage decrease in triglyceride in rat, at dosage of 50 mg for 7 days. The experiment is classed as functional. A digest of the protocol:
as §1

For experiment [7], the species on record is Rattus norvegicus. In words: Hypolipidemic activity, expressed as percent decrease in serum cholesterol in rat, at dosage of 100 mg for 7 days by Zak et al method. The experiment is classed as functional. Summed up: as §2
Experiment [8] has as its system Rattus norvegicus. In words: In vivo hypolipidemic activity, expressed as percent decrease in serum cholesterol in rat, at dosage of 20 mg for 7 days. The experiment is classed as functional. A digest of the protocol: as §2
The species entered for experiment [9] is Rattus norvegicus. In words: tested for the hypolipidemic activity, expressed as percent decrease in serum cholesterol in rat, at dosage of 10 mg for 7 days by Zak et al method. The experiment is classed as functional. A digest of the protocol:
as §2

Experiment [10] is filed under the species Rattus norvegicus. Kind of experiment: tested for the hypolipidemic activity, expressed as percent decrease in Triglyceride in rat, at dosage of 10 mg for 7 days by Ryan and Rasho method. The class given is functional. Summed up:
as §1

Experiment [11] concerns Rattus norvegicus. In words: In vivo hypolipidemic activity, expressed as percent decrease in serum triglyceride in rat, at dosage of 20 mg for 7 days.
Experiment [12] relates to Rattus norvegicus. In words: tested for the hypolipidemic activity, expressed as percent decrease in Triglyceride in rat, at dosage of 20 mg/kg 0 mg for 7 days by Ryan and Rasho method.
Experiment [13] is filed under the species Rattus norvegicus. In words: Tested for the hypolipidemic activity, expressed as percent decrease in Triglyceride in rat, at dosage of 100 mg for 6 days by Ryan and Rasho method. The experiment is classed as functional. A digest of the protocol: as §1
The species entered for experiment [14] is Rattus norvegicus. In words: Tested for the hypolipidemic activity, expressed as percent decrease in serum cholesterol in rat, at dosage of 100 mg for 6 days by Zak et al method. The experiment is classed as functional. Summed up: as §2
The species entered for experiment [15] is Rattus norvegicus. Kind of experiment: tested for the hypolipidemic activity, expressed as percent decrease in Triglyceride in rat, at dosage of 50 mg for 3 days by Ryan and Rasho method. The experiment is classed as functional. A digest of the protocol:
as §1

The species entered for experiment [16] is Rattus norvegicus. Kind of experiment: tested for the hypolipidemic activity, expressed as percent decrease in serum cholesterol in rat, at dosage of 50 mg for 3 days by Zak et al method. The class given is functional. A digest of the protocol: as §2
Experiment [17] is filed under the species Rattus norvegicus. Kind of experiment: Tested for the hypolipidemic activity, expressed as percent decrease in Triglyceride in rat, at dosage of 10 mg for 7 days by Ryan and Rasho method. The class given is functional. A digest of the protocol: as §1
For experiment [18], the species on record is Rattus norvegicus. In words: Tested for the hypolipidemic activity, expressed as percent decrease in serum cholesterol in rat, at dosage of 10 mg for 7 days by Zak et al method. The experiment is classed as functional. A digest of the protocol: as §2
For experiment [19], the species on record is Rattus norvegicus. In words: Tested for the hypolipidemic activity, expressed as percent decrease in Triglyceride in rat, at dosage of 100 mg for 3 days by Ryan and Rasho method. The class given is functional. Summed up:
as §1

Experiment [20] is filed under the species Rattus norvegicus. Kind of experiment: Tested for the hypolipidemic activity, expressed as percent decrease in serum cholesterol in rat, at dosage of 100 mg for 3 days by Zak et al method. The experiment is classed as functional. A digest of the protocol: as §2
Experiment [21] is filed under the species Rattus norvegicus. Kind of experiment: Tested for the hypolipidemic activity, expressed as percent decrease in Triglyceride in rat, at dosage of 100 mg for 5 days by Ryan and Rasho method. The experiment is classed as functional. Summed up: as §1
The species entered for experiment [22] is Rattus norvegicus. In words: Tested for the hypolipidemic activity, expressed as percent decrease in serum cholesterol in rat, at dosage of 100 mg for 5 days by Zak et al method. The class given is functional. A digest of the protocol:
as §2

For experiment [23], the species on record is Rattus norvegicus. Kind of experiment: tested for the hypolipidemic activity, expressed as percent decrease in Triglyceride in rat, at dosage of 20 mg for 7 days by Ryan and Rasho method. The class given is functional. A digest of the protocol:
as §1

Experiment [24] is filed under the species Rattus norvegicus. In words: Tested for the hypolipidemic activity, expressed as percent decrease in serum cholesterol in rat, at dosage of 20 mg for 7 days by Zak et al method. The class given is functional. A digest of the protocol: as §2
The species entered for experiment [25] is Rattus norvegicus. Kind of experiment: tested for the hypolipidemic activity, expressed as percent decrease in Triglyceride in rat, at dosage of 75.8 mg for 7 days by Ryan and Rasho method. The experiment is classed as functional. A digest of the protocol:
as §1

Experiment [26] is filed under the species Rattus norvegicus. Kind of experiment: Tested for the hypolipidemic activity, expressed as percent decrease in serum cholesterol in rat, at dosage of 75.8 mg for 7 days by Zak et al method. The experiment is classed as functional. A digest of the protocol:
as §2

Experiment [27] is filed under the species Rattus norvegicus. Kind of experiment: Tested for the hypolipidemic activity, expressed as percent decrease in Triglyceride in rat, at dosage of 30 mg for 7 days by Ryan and Rasho method. The experiment is classed as functional. Summed up:
as §1

For experiment [28], the species on record is Rattus norvegicus. Kind of experiment: Tested for the hypolipidemic activity, expressed as percent decrease in serum cholesterol in rat, at dosage of 30 mg for 7 days by Zak et al method. The experiment is classed as functional. Summed up:
as §2

With `CCCCCCCCCCCCCCCC(=O)OCC(COC(=O)/C(C)=C/c1ccc(OCCCCCCCCCCCCCC)cc1)OC(=O)CCCCCCCCCCCCCCC` (configuration not stated), the Decrease in experiment [1] is reported as 5%; in [2], 18%.
As for `CCCCCCCCCCCCOc1ccc(/C=C(\C)C(=O)OCC(COC(=O)/C(C)=C/c2ccc(OCCCCCCCCCCCC)cc2)OC(=O)/C(C)=C/c2ccc(OCCCCCCCCCCCC)cc2)cc1` (configuration not stated), the Decrease was found to be 28% in experiment [3] and 2% in experiment [4].
As for `C=C(C)C(=O)OCCOC(=O)/C=C/c1ccc(OCCCCCCCCCCCCCCCC)cc1`, the Decrease stood at 65% in experiment [5]; 42% in experiment [6]; 27% in experiment [7]; 16% in experiment [8]; 5% in experiment [9]; 15% in experiment [10]. Further, the Decrease was determined as 13% in experiment [4] and 38% in [11].
For the compound `CCCCCCCCCCCCCCCCOc1ccc(/C=C/C(=O)OCCCl)cc1`, the Decrease was 43% in [6], 17% in [8], -4% in experiment [4] and 17% in [12].
For `CCCCCCCCCCCCCCCCOc1ccc(/C=C/C(=O)OCC(O)CO)cc1` (configuration not stated), the Decrease in experiment [5] is reported as 62%; in [6] it was 17%; in experiment [7] it was 26%; in experiment [8] it was 9%; in experiment [9], -4%; in [10], 11%. In addition, the Decrease in [4] is recorded as 19%; in experiment [11], 8%.
As for `CCCCOc1ccc(/C=C/C(=O)OCC(O)CO)cc1` (configuration not stated), the values for the Decrease in [13] and in experiment [14] were 15% and 7%, respectively.
Consider `C=C(C)C(=O)OCCOC(=O)/C(C)=C/c1ccc(OCCCCCCCCCCCCCCCC)cc1`, for which the Decrease in [15] turned out to be 27%; in [5], 62%; in experiment [7], 35%; in experiment [8], 13%; in experiment [9], 3%; in experiment [16], 25%. In addition, the Decrease in experiment [10] stood at 10%; in experiment [11], 12%.
Regarding `CCCCCCCCCCCCCCCCOc1ccc(/C=C/C(=O)O)cc1`, the Decrease is 2% in experiment [17], 7% in experiment [18] and 2% in experiment [8].
Turning to `CCCCCCCCCCCCCCCCOc1ccc(/C=C(\C)C(=O)OCCCl)cc1`, the Decrease in experiment [15] is given as 26%; in experiment [19] it was 48%; in [20] it was 24%; in experiment [8], 20%; in experiment [16], 20%; in [11], 5%.
As for `C=C(C)C(=O)OCCOC(=O)/C=C/c1ccc(OCCCCCCC/C=C/CCCCCCCCC)cc1`, the Decrease is given as 21% in experiment [21] and -13% in [22].
On to `CCCCCCCCOc1ccc(/C=C/C(=O)OCC(O)CO)cc1` (configuration not stated), for which the values for the Decrease in experiment [13] and in experiment [14] were 15% and 7%, respectively.
For `O=C(/C=C/c1ccccc1)OCC(O)CO` (configuration not stated) the same measures were 16% and 6%.
As to `CCCCCCCCCCCCOc1ccc(/C=C(\C)C(=O)O)cc1`, the Decrease came to 31% in experiment [6]; 32% in experiment [23]; 14% in experiment [9]; 13% in experiment [10]; 7% in experiment [24]; 17% in experiment [4].
On to `O=C(/C=C/c1ccc(Oc2ccccc2)cc1)OCCCCl`, for which the Decrease in [13] is given as 54%; in [17] it was 13%; in experiment [14], 32%; in experiment [18], 4%; in experiment [8], 17%; in experiment [11], -2%.
Turning to `COc1ccc(/C=C/C(=O)OCC(O)CO)cc1` (configuration not stated), the Decrease in experiment [13] came to 31%; in experiment [14], 4%.
For the compound `CCCCCCCCCCCCCCCC(=O)OCC(O)COC(=O)/C(C)=C/c1ccc(OCCCCCCCCCCCCCC)cc1` (configuration not stated), the Decrease in [25] is given as -19%; in experiment [26], 3%.
For `C=CCOc1ccc(/C=C/C(=O)O)cc1`, the Decrease is -16% in experiment [27] and 0% in experiment [28].

Source of the values: ChEMBL document CHEMBL1121524, “Studies of hypolipidemic agents. 1. Synthesis and hypolipidemic activities of alkoxycinnamic acid derivatives” (1980).
